# INS promoter act: activators of insulin promoter-driven GFP, primary screen, imaging, TRM-6 cells, eGFP reporter, cell count. plate-scaled: unstimulated 0, stimulated control 100. activation, % at 2 µM. 0.81% of 130,000 active. AID 1296, 2008;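 active = activation at 2 µM above a set limit, confirmed on inspection of the cell images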;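 also: share of cells whose green reporter signal exceeds an intensity cutoff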
#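 System – human fetal islet-derived TRM-6 cells with tamoxifen-inducible insulin promoter–eGFP reporter · Amount – 1,000 cells per well · Schedule – overnight tamoxifen, then two-day compound incubation at 37 °C · Detection – high-content imaging of fixed cells with Hoechst nuclear stain · Read-out – percent cells above green-intensity threshold, converted to percent activation versus plate controls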
# The depositor's hits bear a star. This excerpt belongs to a sample that is enriched for hits.
SMILES,INS promoter act
CCn1c(C)[n+](CCOCC[n+]2c(C)n(CC)c3cc(Cl)c(Cl)cc32)c2cc(Cl)c(Cl)cc21,7
COCCNC(=O)Cn1c(=O)n(CCCCCC(=O)NCc2ccc3c(c2)OCO3)c(=O)c2sccc21,-72
O=C(CNS(=O)(=O)c1ccc(Br)cc1)N1CCN(c2ccc(F)cc2)CC1,354
NC(=O)C(c1ccccc1)C1CCCC1 (stereo not drawn),106
O=C(OCc1c(Cl)cccc1Cl)c1cccnc1,-6
O=C(Cn1cccc1C(=O)c1ccccc1)NCCC1=CCCCC1,0
O=C(NCc1cccnc1)C(=O)NCC1OCCN1S(=O)(=O)c1ccccc1 (stereo not drawn),7
CCc1cccc(Nc2cc(C)nc3nc(C)nn23)c1,-38
O=C(Nc1cccnc1)c1ccc(COc2ccccc2Cl)o1,0
CCc1cccc2c(C=C(C#N)C#N)cn(CC(=O)N3CCCC3)c12,-8
Cc1ccc(N2C(=O)CN(Cc3sccc3C)C2=S)cc1C,-3
N#Cc1cnn(-c2nc3sc4c(c3c(=O)[nH]2)CCCC4)c1N,0
COc1ccc(C(=O)N2CCCC(c3ccccc3)C2)cc1 (stereo not drawn),136*
COc1cc2cc(CN(Cc3cccs3)C(=S)Nc3cccc(C)c3)c(=O)[nH]c2cc1OC,354*
COc1ccc2[nH]c(=O)c(CN(Cc3ccc4c(c3)OCO4)C(C)=O)cc2c1,-6
O=C(NCCCl)C1Cc2c(ccc3ccccc23)O1 (stereo not drawn),3
CCCCC(C(=O)NC1CCCC1)N(Cc1ccco1)C(=O)Cn1nnc(-c2ccc(F)cc2)n1 (stereo not drawn),0
CCSc1nc2sc3c(c2c(=O)n1CC)CC(C)(C)OC3,-9
O=C(c1ccccc1)c1nc2c(n1O)CCCCC2,106
O=C(OCc1nnc(-c2ccccc2)o1)c1cccnc1Cl,-7
COc1ccccc1N1CCN(S(=O)(=O)c2ccc3c4c(cccc24)C(=O)N3C)CC1,7
CC(NC(=O)c1ccc(-c2cc(C(F)(F)F)ccc2Cl)o1)c1ccccc1 (stereo not drawn),-8
COCCNC(=O)C1CC(=O)N(c2ccc(OC)cc2)C1c1ccc(OC)cc1 (stereo not drawn),-7
O=C(NCc1ccccc1)c1ccco1,-10
CC(C)N(C)C(=O)C(=O)c1cccn1-c1cccc(Cl)c1C#N,127
SMILES,INS promoter act
Cc1ccccc1OCCCC(=O)Nc1ccc2c(c1)OCO2,-7
Clc1ccc(-c2nnc3n2CCCCS3)cc1,8
Cc1cccc(N2CCCn3c2nc2c3c(=O)n(CCN3CCOCC3)c(=O)n2C)c1,-81
Cc1cccc(-c2nc(CN3CCCC(C(=O)NC4CCCCCC4)C3)c(C)o2)c1 (stereo not drawn),171*
CS(=O)(=O)N(CC(=O)NC1CCCC1)Cc1ccc(Cl)cc1,-3
COc1ccc(/C=C/C2=NN(Cc3ccccc3)C(=O)CC2)cc1,388*
CCOC(=O)N1CCN(C(=O)CSc2ccc(-c3ccncc3)nn2)CC1,-75
CC(C)(CO)NC(=O)C(c1ccccc1)c1ccccc1,406*
O=C(Cn1[nH]c(=O)c2ccccc2c1=O)N1CC=C(c2ccccc2)CC1,-3
Cc1cc(NC(=O)CCC(=O)N(c2ccccc2)C(C(=O)NC2CCCCC2)c2cccs2)no1 (stereo not drawn),323
COc1ccc(CSCC(=O)Nc2ccccc2SC)cc1,367*
CCOc1ccc(NC(=O)C(C)O)c(NS(=O)(=O)c2ccc(CCNC(C)=O)cc2)c1 (stereo not drawn),9
CCN(Cc1ccccc1)C(c1ccc(C(F)(F)F)cc1)c1nnnn1C(C)(C)C (stereo not drawn),-7
O=C(c1ccc(F)cc1)C1CCN(C(=S)Nc2ccccc2)CC1,7
CC(C)(C)NC(=O)/C(=C\c1ccccc1F)NC(=O)c1ccc([N+](=O)[O-])cc1,0
O=[N+]([O-])c1ccc(NCCCNS(=O)(=O)c2ccccc2)cc1,-9
O=C(CSc1ccc(-c2ccccc2)nn1)NCc1ccco1,444*
CC(NC(=O)C(=O)N/N=C/c1ccccc1)c1ccccc1 (stereo not drawn),0
Cc1cc(NC(=O)c2cnn3c(C(F)F)cc(C4CC4)nc23)no1,107
CCC1CCCCN1CCCNC(=O)c1ccc2c(=O)n(Cc3ccc(OC)cc3)c(=O)[nH]c2c1 (stereo not drawn),9
Cc1[nH]c2ccc(-c3n[nH]c(=S)n3-c3ccccc3)cc2c1C,-9
COc1ccc(/C=N/Nc2nonc2N)cc1OC,329
CCC(=O)Nc1ccnc(-c2cccnc2)n1,0
N#C/C(=C(/O)C(Cl)c1ccccc1)c1nc2ccccc2s1 (stereo not drawn),-3
CCN(CC)c1ccc(NC(=O)c2ccccc2)cc1S(=O)(=O)Nc1ccccc1OC,-5
SMILES,INS promoter act
COc1ccc(N(CC(=O)O)S(C)(=O)=O)cc1OC,189
CCc1c(C)nc2[nH]nc(NC(=O)C(F)(F)F)n2c1=O,-6
N#Cc1ccc(-c2ccccc2)nc1SCC(=O)c1cc2ccccc2oc1=O,9
Cc1ccc[n+](/C(C(=S)NCc2ccco2)=C(/[O-])c2ccccc2Cl)c1,287
Cc1nn(C)cc1C(C(=O)NC1CCCCC1)N(C(=O)c1cnccn1)c1ccc(Oc2ccccc2)cc1 (stereo not drawn),0
Cn1c(CN2CCCC2)nc2cc(NC(=O)COc3ccc([N+](=O)[O-])cc3)ccc21,167
O=C(CSc1nc2ccccc2[nH]1)N1CCN(S(=O)(=O)c2ccc(Cl)cc2)CC1,97*
CCOC(=O)COn1c(=O)c(-c2ccc(OC)c(OC)c2)[n+]([O-])c2ccccc21,0
Cc1cccc(NC(=O)Cc2cccs2)n1,-6
O=C(CSc1nc2ccccc2s1)N/N=C/c1ccc(C(=O)O)cc1,161*
Cc1ccc(S(=O)(=O)Nc2ccccc2C(N)=O)cc1,403*
CC(=O)Nc1c(I)c(NC(C)=O)c(I)c(C(=O)O)c1I,-5
CC(=O)Nc1ccc(NC(=O)Cn2cnc3c(cnn3C(C)(C)C)c2=O)cc1,431*
Cc1cc(Nc2ccccc2C(=O)O)nc2nc3ccccc3c(=O)n12,146*
CCCCC(=O)Nc1ccc(C(=O)Nc2ccc3c(c2)OCO3)cc1,475*
O=c1cc(-c2ccccc2)nc(N2CCN(Cc3ccc4c(c3)OCO4)CC2)[nH]1,730*
COc1cc(/C=N/Nc2nc3ccccc3o2)cc(OC)c1O,114
NS(=O)(=O)c1ccc(CCNC(=O)C2CCN(S(=O)(=O)c3cnc[nH]3)CC2)cc1,5
COCCNC(=O)COC(=O)/C=C/c1cnc2ccccc2n1,9
CCOC(=O)CN1C(=O)S/C(=C/c2cc(C)n(C)c2C)C1=O,2
Cc1noc(C)c1S(=O)(=O)N1CCC(C(=O)NCCc2ccc(S(N)(=O)=O)cc2)CC1,-10
Cc1cc(NC(=O)c2cc3ncc(Br)cn3n2)no1,0
CCN1CCCc2cc(CN(CCN3CCOCC3)C(=S)Nc3ccccc3C)ccc21,-8
COc1ccc(OC)c(NC(=O)CCNS(=O)(=O)c2ccc3c(c2)oc(=O)n3C)c1,-7
COc1ccc(CNC(=O)c2ccccc2SC)cc1,259
COc1ccc(OC)c(NC(=O)CSc2nnc(CNC(=O)COc3ccc(Cl)cc3)o2)c1,129*
N=C1SCC(=O)N1c1ncc(Cc2cccc(Cl)c2)s1,408*
COC(=O)c1sccc1NC(=O)c1ccco1,169

# Screening results: PubChem BioAssay, Columbia University Molecular Screening Center
